Consider 16 compounds from ChEMBL document CHEMBL2375299, “Synthesis and structure-activity relationships of carboxylic acid derivatives of pyridoxal as P2X receptor antagonists” (Bioorg Med Chem, 2013).

Active and inactive are the calls of the source. No cut-off for these calls is given here.

The target in assay [1] is T1, P2X purinoceptor 3 (Homo sapiens) (UniProt P56373).
T1 sequence (whole entry): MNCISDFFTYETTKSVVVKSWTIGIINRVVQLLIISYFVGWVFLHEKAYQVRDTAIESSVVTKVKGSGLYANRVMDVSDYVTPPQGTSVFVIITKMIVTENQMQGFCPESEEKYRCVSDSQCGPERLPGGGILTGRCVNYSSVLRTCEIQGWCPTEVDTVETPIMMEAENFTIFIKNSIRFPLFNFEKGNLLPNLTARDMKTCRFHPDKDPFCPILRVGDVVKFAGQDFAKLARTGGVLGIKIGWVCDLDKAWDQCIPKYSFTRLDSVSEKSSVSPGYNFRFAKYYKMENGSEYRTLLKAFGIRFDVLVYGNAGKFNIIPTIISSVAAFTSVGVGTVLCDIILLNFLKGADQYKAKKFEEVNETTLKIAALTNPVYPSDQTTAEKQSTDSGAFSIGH
Nature of the assay: Antagonist activity at human recombinant P2X3 receptor expressed in Xenopus oocytes assessed as inhibition of ATP-induced ion current at 10 uM incubated for 20 mins prior to ATP-induction by two-electrode voltage clamp assay. It is filed as cell-based. To be noted: Oocyte. The essentials:
(§1)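 Defolliculated Xenopus oocytes were injected with mouse P2X1 or human P2X3 cRNA (40 nL, 1 μg/mL), held 24 h at 18 °C in Barth's solution, then stored at 4 °C for up to 12 days. Two-electrode voltage clamp was run at Vh −70 mV with superfusion of Ringer's solution (pH 7.5, 18 °C). Compound was applied 20 min before 2 μM ATP (60–120 s), followed by 20 min washout. Mean ± SEM, n = 4 oocyte batches.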
Background: Two-electrode voltage clamp holds a large cell at a set potential and records current.

In assay [2] the target is T2, P2X purinoceptor 1 (Mus musculus) (UniProt P51576).
T2 sequence (whole entry): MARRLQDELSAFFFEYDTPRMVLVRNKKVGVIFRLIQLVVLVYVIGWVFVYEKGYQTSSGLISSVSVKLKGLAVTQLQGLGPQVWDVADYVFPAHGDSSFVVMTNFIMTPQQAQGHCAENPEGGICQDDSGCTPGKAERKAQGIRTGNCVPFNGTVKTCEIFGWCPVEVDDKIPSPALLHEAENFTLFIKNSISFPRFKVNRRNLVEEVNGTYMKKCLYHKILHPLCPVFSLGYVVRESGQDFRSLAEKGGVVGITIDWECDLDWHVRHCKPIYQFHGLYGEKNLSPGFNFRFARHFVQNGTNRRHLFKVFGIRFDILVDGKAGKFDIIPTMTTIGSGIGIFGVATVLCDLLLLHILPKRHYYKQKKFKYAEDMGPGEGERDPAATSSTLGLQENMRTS
The experiment in a line: Antagonist activity at mouse recombinant P2X1 receptor expressed in Xenopus oocytes assessed as inhibition of ATP-induced ion current at 10 uM incubated for 20 mins prior to ATP-induction by two-electrode voltage clamp assay. It is filed as cell-based. To be noted: Oocyte. The procedure, abridged: as §1

Assay [3] has as its target T3, P2X purinoceptor 7 (Homo sapiens) (UniProt Q99572).
T3 sequence (whole entry): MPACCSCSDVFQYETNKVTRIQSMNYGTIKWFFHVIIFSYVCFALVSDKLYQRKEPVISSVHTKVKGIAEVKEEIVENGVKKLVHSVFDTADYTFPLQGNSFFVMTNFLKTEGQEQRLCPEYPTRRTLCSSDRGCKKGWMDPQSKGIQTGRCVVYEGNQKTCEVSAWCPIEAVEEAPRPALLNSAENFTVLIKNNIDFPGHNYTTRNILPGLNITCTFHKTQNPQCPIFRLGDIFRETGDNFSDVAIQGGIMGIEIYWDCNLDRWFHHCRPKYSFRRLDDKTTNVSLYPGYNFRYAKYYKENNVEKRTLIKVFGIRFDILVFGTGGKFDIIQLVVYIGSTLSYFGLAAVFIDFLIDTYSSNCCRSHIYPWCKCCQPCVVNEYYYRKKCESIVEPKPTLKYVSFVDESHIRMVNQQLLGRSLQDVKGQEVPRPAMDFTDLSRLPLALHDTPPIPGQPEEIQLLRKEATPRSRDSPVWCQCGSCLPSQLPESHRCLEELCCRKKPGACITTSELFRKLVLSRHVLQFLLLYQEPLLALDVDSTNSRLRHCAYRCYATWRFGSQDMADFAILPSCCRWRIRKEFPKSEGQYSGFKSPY
Nature of the assay: Antagonist activity at human P2X7 receptor expressed in HEK293 cells assessed as inhibition of BzATP-induced ethidium bromide uptake at 10 uM after 120 mins by fluorimetric analysis. The class given is cell-based. The procedure, abridged: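 HEK293 cells stably expressing hP2X7 were grown in DMEM with 10% FBS, trypsinized and resuspended at 2.5×10^6 cells/mL in HEPES/N-methyl-D-glucamine/KCl/glucose/0.5 mM CaCl2 buffer, pH 7.4, with 100 μM ethidium bromide. Cells were added at 2×10^5 per well to BzATP. After 120 min at 37 °C, ethidium fluorescence was read at ex 530 / em 590 nm.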

In assay [4] the target is T2, P2X purinoceptor 1 (Mus musculus). The experiment in a line: Antagonist activity at mouse recombinant P2X1 receptor expressed in Xenopus oocytes assessed as inhibition of ATP-induced ion current at 100 nM incubated for 20 mins prior to ATP-induction by two-electrode voltage clamp assay. The class given is cell-based. To be noted: Oocyte. The essentials: as §1
Assay [5] has as its target T1, P2X purinoceptor 3 (Homo sapiens). The experiment in a line: Antagonist activity at human recombinant P2X3 receptor expressed in Xenopus oocytes assessed as inhibition of ATP-induced ion current at 100 nM incubated for 20 mins prior to ATP-induction by two-electrode voltage clamp assay. The class given is cell-based. The settings on record: Oocyte. The procedure, abridged:
as §1

The target of assay [6] is T4, P2X purinoceptor 1 (Mus musculus, UniProt P51576).
T4 sequence (P51576 whole entry): T2 sequence (whole entry)
Nature of the assay: (§2) Antagonist activity at mouse recombinant P2X1 receptor expressed in Xenopus oocytes assessed as inhibition of ATP-induced ion current incubated for 20 mins prior to ATP-induction by two-electrode voltage clamp assay. It is filed as cell-based, Oocyte. The procedure, abridged:
as §1

A short description of assay [7]: Selectivity ratio of IC50 for mouse recombinant P2X1 receptor to IC50 for human recombinant P2X3 receptor.
For the next assay, the target named is T5, P2X purinoceptor 3 (Homo sapiens, UniProt P56373).
T5 sequence (P56373 whole entry): T1 sequence (whole entry)
Nature of the assay: Antagonist activity at human recombinant P2X3 receptor expressed in Xenopus oocytes assessed as inhibition of ATP-induced ion current incubated for 20 mins prior to ATP-induction by two-electrode voltage clamp assay. The class given is cell-based, Oocyte. The procedure, abridged: as §1

For assay [8], the target named is T6, P2X purinoceptor 1 (Homo sapiens, UniProt P51575).
T6 sequence (P51575 whole entry): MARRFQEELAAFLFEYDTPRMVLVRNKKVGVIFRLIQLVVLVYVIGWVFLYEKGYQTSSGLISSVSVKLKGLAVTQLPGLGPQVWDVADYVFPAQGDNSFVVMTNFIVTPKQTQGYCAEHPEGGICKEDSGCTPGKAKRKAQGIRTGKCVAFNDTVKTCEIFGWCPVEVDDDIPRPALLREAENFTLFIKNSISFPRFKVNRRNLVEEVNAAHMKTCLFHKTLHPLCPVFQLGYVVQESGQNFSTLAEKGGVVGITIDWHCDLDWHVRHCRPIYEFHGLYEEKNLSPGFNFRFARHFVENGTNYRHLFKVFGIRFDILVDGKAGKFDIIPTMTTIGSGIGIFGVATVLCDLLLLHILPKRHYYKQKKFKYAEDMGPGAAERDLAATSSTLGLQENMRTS
The experiment in a line: Antagonist activity at P2X1 receptor (unknown origin).

The next assay addresses T7, P2X purinoceptor 7 (Homo sapiens, UniProt Q99572).
T7 sequence (Q99572 whole entry): T3 sequence (whole entry)
Nature of the assay: Antagonist activity at P2X7 receptor (unknown origin).

The target of assay [9] is T2, P2X purinoceptor 1 (Mus musculus). Nature of the assay: Antagonist activity at mouse recombinant P2X1 receptor expressed in Xenopus oocytes assessed as inhibition of ATP-induced ion current incubated for 20 mins prior to ATP-induction measured after compound washout by two-electrode voltage clamp assay. To be noted: Oocyte. The class given is cell-based. The essentials: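 Oocytes expressing mP2X1 were superfused with compound for 20 min before 2 μM ATP. Reversibility was checked by recording the ATP current after washout (20 min wash between ATP applications). Recordings used two-electrode voltage clamp at −70 mV in Ringer's solution, pH 7.5, 18 °C.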

Assay [10] shares this target. The description is as §2. It is filed as cell-based. The settings on record: Oocyte. The procedure, abridged:
as §1

As for `Cc1ncc(CN(CCC(=O)O)Cc2ccccc2)c(C(=O)O)c1O`, the inhibition entry in assay [1] and in assay [2] was “inactive” each time.
With `Cc1ncc(CCC(=O)O)c(C(=O)O)c1O`, the results for the inhibition in assay [1] and in [2] were 15.2% and 14.8%, respectively.
For `Cc1nc(/N=N/c2ccc(S(=O)(=O)O)cc2)c(CCC(=O)O)c(C=O)c1O`, the inhibition (usually how much of the control response was suppressed) in [3] was < 50%; in [4], 41.8%; in assay [5] it was 46.5%.
Taken in the same sequence, the figures for `Cc1nc(/N=N/c2ccc(S(=O)(=O)O)cc2)c(CCC(=O)O)c(C(=O)O)c1O` were < 50%, 57.6% and 37.6%.
For `Cc1nc(/N=N/c2cc(S(=O)(=O)O)ccc2S(=O)(=O)O)c(COP(=O)(O)O)c(C=O)c1O` [ISOPPADS], the values for the concentration for half-maximal inhibition (IC50) on P2X purinoceptor 1 [6] and at P2X purinoceptor 3 were 30.7 nM and 96.2 nM, respectively. Besides, the Ratio IC50 in assay [7] worked out at 0.3.
Consider `Cc1ncc(/C=C/C(=O)O)c(C=O)c1O`, for which the inhibition in assay [1] turned out to be 9.3%; in assay [2], 7.4%.
Taken in the same sequence, the figures for `Cc1ncc(CCC(=O)O)c(C=O)c1O` were 22.3% and 19.5%.
Regarding `Cc1nc(/N=N/c2ccc(C(=O)O)cc2)c(CCC(=O)O)c(C(=O)O)c1O`, the inhibition in assay [3] was < 50%; in [4], 51.7%; in assay [5], 25.7%.
`Cc1ncc(COP(=O)(O)O)c(C=O)c1O` [PYRIDOXAL PHOSPHATE ANHYDROUS]: the inhibition in assay [1] amounted to 20.1%; in assay [2], 13.2%. Further, inhibition against P2X purinoceptor 1 [8] was half-maximal at 10000 nM (IC50).
For `Cc1ncc(/C=C/C(=O)O)c(C(=O)O)c1O`, the inhibition result in assay [1] and in assay [2] was “inactive” each time.
With `Cc1nc(/N=N/c2cc(S(=O)(=O)O)ccc2S(=O)(=O)O)c(CCC(=O)O)c(C(=O)O)c1O`, the inhibition in [3] is < 50%; in [4], 60.2%; in [5] it was 45.7%.
On to `Cc1nc(/N=N/c2ccc(C(=O)O)cc2)c(CCC(=O)O)c(C=O)c1O`, for which the figures for the inhibition in [3], in assay [4] and in assay [5] were < 50%, 48.5% and 56.3%, respectively. For the same compound, the Ratio IC50 in [7] came to 1.6.
As to `Cc1nc(/N=N/c2ccc(C(=O)O)cc2)c(COP(=O)(O)O)c(C=O)c1O`, the midpoint of inhibition against P2X purinoceptor 7, the IC50, lay at 600 nM.
As to `Cc1ncc(CN(CCC(=O)O)Cc2ccccc2)c(C=O)c1O`, the inhibition entry in assay [1] and in assay [2] was “inactive” throughout.
As to `Cc1nc(/N=N/c2cc(S(=O)(=O)O)ccc2S(=O)(=O)O)c(CCC(=O)O)c(C=O)c1O`, in assay [9], the inhibition result was “inactive”. The inhibition in [3] was < 50%; in assay [4], 58.6%; in assay [5] it was 40.1%; in assay [10] it was “Dose-dependent effect”. Besides, in assay [7], the Ratio IC50 was 0.7.
In the case of `Cc1nc(/N=N/c2cc(S(=O)(=O)O)c3cc([N+](=O)[O-])cc(S(=O)(=O)O)c3c2)c(COP(=O)(O)O)c(C=O)c1O`, the IC50 (in general, the concentration at which inhibition is half-maximal) at P2X purinoceptor 7 worked out at 600 nM.
